Reference: ChEMBL document CHEMBL1123517, “Synthesis and antiallergic activity of a novel series of 5-lipoxygenase inhibitors” (J Med Chem, 1986)

Key:
[1] = tested on: Cavia porcellus; test: In vivo inhibition of ovalbumin induced bronchoconstriction in guinea pig by 50 mg/kg 10 min prior to challenge.; format: functional
Outline: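 Male Hartley guinea pigs (350–600 g) sensitized to OA (5 mg ip + 5 mg sc), used 3–5 weeks later under pentobarbital (50 mg/kg ip), artificially ventilated. Indomethacin 10 mg/kg iv 9 min before challenge, chlorpheniramine 1.0 mg/kg iv 1 min later. Drug 50 mg/kg id 10 min before aerosolized 1% OA; controls saline.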

[2] = target: T1, Polyunsaturated fatty acid 5-lipoxygenase (Rattus norvegicus, UniProt P12527); test: In vitro for inhibition of LTB4 (leukotriene B4) production in isolated rat polymorphonuclear leukocytes (PMNs).; format: functional
T1 sequence (P12527 whole entry): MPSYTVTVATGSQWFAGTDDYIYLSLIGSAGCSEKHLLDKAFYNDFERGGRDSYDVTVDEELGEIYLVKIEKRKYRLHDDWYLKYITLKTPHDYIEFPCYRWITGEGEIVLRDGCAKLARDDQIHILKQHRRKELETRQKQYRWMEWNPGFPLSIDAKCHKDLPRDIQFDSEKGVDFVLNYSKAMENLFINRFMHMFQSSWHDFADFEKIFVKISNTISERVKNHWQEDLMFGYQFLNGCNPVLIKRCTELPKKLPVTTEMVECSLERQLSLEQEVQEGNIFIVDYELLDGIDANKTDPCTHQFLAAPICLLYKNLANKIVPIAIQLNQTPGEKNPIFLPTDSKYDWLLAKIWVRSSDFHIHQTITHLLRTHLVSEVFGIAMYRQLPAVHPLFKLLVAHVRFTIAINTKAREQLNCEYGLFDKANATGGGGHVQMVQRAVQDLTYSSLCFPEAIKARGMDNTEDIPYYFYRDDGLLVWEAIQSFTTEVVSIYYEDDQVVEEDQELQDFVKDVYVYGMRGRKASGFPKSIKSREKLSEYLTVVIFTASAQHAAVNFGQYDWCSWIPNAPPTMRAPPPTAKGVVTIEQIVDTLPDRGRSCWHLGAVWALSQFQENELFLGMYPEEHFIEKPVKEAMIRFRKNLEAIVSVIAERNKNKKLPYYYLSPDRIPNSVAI
Outline: (§1)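 Peritoneal PMNs from female Wistar rats (150–250 g) given 6% glycogen ip; harvested at 24 h by lavage, resuspended at 2×10^7 cells/mL in HBSS with Ca2+/Mg2+ and 10 mM L-cysteine. Drug or vehicle preincubated 10 min at 37 °C; then A23187 (10 μM) plus 0.5 μCi [14C]arachidonic acid for 10 min. Stopped at pH 3.5, ether-extracted; IC50 per metabolite by nonlinear regression.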

[3] = target: T1, Polyunsaturated fatty acid 5-lipoxygenase; test: In vitro for inhibition of 5-HETE production in isolated rat polymorphonuclear leukocytes (PMNs); format: functional; outline: as §1
[4] = species on record: Cavia porcellus; test: Competitive inhibition of LTD4-induced contraction of isolated guinea pig tracheal spiral strips
[5] = species on record: Rattus norvegicus; test: Compound was tested in vitro for inhibition of 5-HETE production in isolated rat polymorphonuclear leukocytes (PMNs) at 50 uM; format: functional

SMILES | inhibition in vivo at 50 mg/kg [1] [%] | IC50 [2] [µM] | IC50 [3] [µM] | pKB [4] | inhibition at 50 µM [5] [%]
CCCCCC(=O)c1ccc(OCc2cccc(NC(=O)CCC(=O)OC)c2)cc1O | 0 | – | – | – | –
COC(=O)CCCC(=O)Nc1cccc(COc2ccc(C(C)=O)c(O)c2)c1 | -0.1 | 39.3 | 32.7 | – | –
CCc1ccc(OCc2cccc(NC(=O)CCC(=O)OC)c2)cc1OC | 0.2 | 7.09 | 5.6 | – | –
CCCCCCc1ccc(OCc2cccc(NC(=O)CC(=O)OC)c2)cc1OC | -0.2 | 1.7 | 1.59 | – | –
CCCc1c(OCCCCc2nnn[nH]2)ccc(C(C)=O)c1O [TOMELUKAST] | 78.8 | 21.6 | 41 | – | –
COC(=O)CCC(=O)Nc1cccc(COc2ccc(C(C)=O)c(O)c2)c1 | 37.9 | – | – | – | –
CCCCCC(=O)c1ccc(OCc2cccc(NC(=O)CCC(=O)OC)c2)cc1OC | 0 | 3.87 | 3.71 | – | –
COC(=O)CCCC(=O)Nc1cccc(COc2ccc(C(C)=O)c(F)c2)c1 | 0 | – | – | – | –
CCc1ccc(OCc2cccc(NC(=O)CC(=O)OC)c2)cc1OC | 0.2 | – | – | – | –
COC(=O)C1CC(=O)N(c2cccc(COc3ccc(C(C)=O)c(F)c3)c2)C1 (configuration not stated) | – | 20.4 | 5.35 | – | –
COC(=O)C(=O)Nc1cccc(COc2ccc(C(C)=O)c(O)c2)c1 | 0.1 | 39.5 | 25.1 | – | –
COC(=O)CC(=O)Nc1cccc(COc2ccc(C(C)=O)c(O)c2)c1 | 61.4 | 11.7 | 14.2 | 4.94 | –
COC(=O)CCC(=O)Nc1cccc(COc2ccc(C(C)=O)c(F)c2)c1 | 20.8 | – | – | – | –
COC(=O)CCC(=O)Nc1cccc(COc2ccc(C(C)=O)c(OC)c2)c1 | 0.11 | – | – | – | –
CCCCCC(=O)c1ccc(OCc2cccc(NC(=O)CC(=O)OC)c2)cc1O | -0.5 | – | – | – | –
COC(=O)CC(=O)Nc1cccc(COc2ccc(C(C)=O)c(OC)c2)c1 | 64.3 | – | – | – | –
CCCCCCc1ccc(OCc2cccc(NC(=O)CCC(=O)OC)c2)cc1OC | 0.2 | – | – | – | –
COC(=O)CC(=O)Nc1cccc(COc2ccc(C(C)=O)cc2)c1 | 37.2 | – | – | – | < 50
CCCc1c(OCc2cccc(NC(=O)CC(=O)OC)c2)ccc(C(C)=O)c1O | 24.8 | – | – | – | –
CCCCCC(=O)c1ccc(OCc2cccc(NC(=O)CC(=O)OC)c2)cc1OC | 0 | – | – | – | –
COC(=O)CC(=O)Nc1cccc(COc2cccc(OC)c2)c1 | – | – | – | – | < 50
COC(=O)C(=O)Nc1cccc(COc2ccc(C(C)=O)c(F)c2)c1 | 57.3 | – | – | – | –
COC(=O)CC(=O)Nc1cccc(COc2ccc(C(C)=O)c(F)c2)c1 | 0 | 22.5 | 25.5 | – | –
